Sampled rows, rich in hits. Any-hit rate of the full collection: about 3.5%.
MrgX1 antagonist: human MrgX1 receptor antagonism, primary screen; MRGX1-HEK293 calcium flux, Fluo-4, BAM8-22 antagonism; active compounds read low; actives 1.3% (n = 310,000); B-score at 10 µM;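 active = calcium-response B-score plate-corrected more than 3 library SD below zero, starting fluorescence within 5 deviations, no agonist response on first addition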;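 note: peak minus trough fluorescence over baseline after final BAM8-22 challenge near maximal dose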
Target sequence (Q96LB2 whole entry, looked up): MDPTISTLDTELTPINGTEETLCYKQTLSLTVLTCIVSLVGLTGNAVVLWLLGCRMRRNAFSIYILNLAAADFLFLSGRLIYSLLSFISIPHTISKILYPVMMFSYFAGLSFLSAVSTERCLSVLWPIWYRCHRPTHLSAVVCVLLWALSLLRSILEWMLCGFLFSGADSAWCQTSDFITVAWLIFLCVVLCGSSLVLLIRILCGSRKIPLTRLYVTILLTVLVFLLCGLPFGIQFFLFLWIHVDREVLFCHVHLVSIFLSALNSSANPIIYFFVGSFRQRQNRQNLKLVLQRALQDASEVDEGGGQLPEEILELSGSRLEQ
RGS4 inh: human RGS4 inhibition. B-score at 10 µM. P49798. HEK293 M3R/RGS4 inducible, Fluo-4 calcium flux; active compounds read high; triggered by carbachol at its EC20. AID 463165. actives 0.45% (n = 310,000);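 active = B-score, a plate-corrected calcium signal, over three deviations above library mean, with baseline fluorescence within five deviations of library mean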;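 note: RGS4 expression induced by doxycycline in cells with stable M3 receptor; B-score is computed from the integrated fluorescence ratio over baseline after carbachol; higher B-score means a larger calcium signal and so more RGS4 inhibition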
Target sequence (P49798 whole entry, looked up): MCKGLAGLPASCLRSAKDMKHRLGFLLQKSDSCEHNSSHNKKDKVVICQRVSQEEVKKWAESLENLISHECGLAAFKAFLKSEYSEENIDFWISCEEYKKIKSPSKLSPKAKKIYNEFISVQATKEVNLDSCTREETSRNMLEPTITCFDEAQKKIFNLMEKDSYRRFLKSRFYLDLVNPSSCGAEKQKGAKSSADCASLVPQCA
MrgX1 PAM: allosterically activates human MrgX1 receptor signaling; B-score at 10 µM; actives 0.63% (n = 310,000); MrgX1-HEK293, Fluo-4 calcium flux, FDSS; active compounds read high;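 active = plate-corrected calcium response at least 3 library SD above typical, normal starting fluorescence, not activating the receptor alone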;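 note: compound read alongside a low EC10 to EC30 dose of BAM8-22 agonist; peak minus trough fluorescence over baseline measured at the second addition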
MrgX1 ag: activates human MrgX1 receptor signaling | AID 588627 | MrgX1-HEK293 cells, Fluo-4 calcium fluorescence, agonist mode; active compounds read high | Q96LB2 | actives 0.44% (n = 310,000) | B-score at 10 µM;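 active = calcium response B-score plate-corrected fluorescence ratio at least 3 library SD, with starting fluorescence B-score inside 5 SD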
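Test system: HEK293 cells stably expressing human MrgX1 receptor; Input: fifteen thousand cells per well; Dosing: compound delivered in addition one of three; Schedule: overnight seeding, then 1 h dark dye loading; Technique: Fluo-4 NW calcium fluorescence; Measure: B-scored fluorescence response ratio; Controls: positive and negative controls per plate.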
RGS4 pot: RGS4 potentiation or activation | B-score at 10 µM | actives 0.92% (n = 310,000) | HEK293 M3R/inducible RGS4, carbachol calcium flux Fluo4; active compounds read low;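 active = B-score of the integrated calcium signal more than 4 SD below the library mean, with starting fluorescence not abnormally high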;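 note: negative B-score means reduced calcium response which marks RGS4 activation or potentiation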
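System – HEK293 FlpIn-TREx cells, stable M3R, doxycycline-inducible RGS4 · Reagent – ECmax carbachol challenge · Times – compound preincubation 20 min at room temperature before agonist · Technique – Fluo4 fluorescence kinetic imaging of calcium · Measure – B score of integrated Fluo4 ratio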
MrgX1 ant reconf: human MrgX1 receptor antagonism, re-confirmation screen; shares compounds with MrgX1 antagonist; MrgX1-HEK293, BAM8-22 calcium flux, Fluo-4; active compounds read low; remaining BAM8-22 calcium response % of control (active compounds read low), % at 10 µM; actives 19% (n = 2,300); AID 602420;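 active = remaining agonist calcium response no higher than 100% minus 3 SD of agonist-only control wells, with starting fluorescence near control levels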;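 note: agonist BAM8-22 given at a near maximal EC90 to ECmax level; peak minus minimum fluorescence divided by baseline after agonist addition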
HEK293 Ca flux: counter-screen for MrgX1 antagonists: effect in parental HEK293 cells. shares compounds with MrgX1 antagonist. Fluo-4 calcium fluorescence, FDSS. fluorescence ratio F(max-min)/F0 at 10 µM. actives 2% (n = 4,000). AID 624111;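 active = duplicate-averaged calcium fluorescence ratio at least three times the standard deviation of buffer wells, a nonspecific response in parental cells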
HEK293 Ca counter: counter-screen for MrgX1 allosteric activators: effect in parental HEK293 cells. fluorescence ratio F(max-min)/F0 at 10 µM. parental HEK293 calcium flux, Fluo-4 fluorescence ratio; active compounds read high. shares compounds with MrgX1 antagonist. actives 0.4% (n = 4,000);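 active = calcium fluorescence ratio, averaged over duplicates, at least 3 SD of the buffer-well ratio, meaning a nonspecific response in receptor-free cells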;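 note: untransfected parental HEK293 lacking MrgX1 used as counterscreen for MrgX1 allosteric activators; fluorescence change taken during the second addition on a kinetic imager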
HEK293 Ca cntr2: MrgX1 activator counter-screen hit in parental HEK293 cells. shares compounds with MrgX1 antagonist. Fluo-4 calcium fluorescence (FDSS); active compounds read high. fluorescence ratio F(max-min)/F0 at 10 µM. actives 8.7% (n = 4,000);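 active = calcium fluorescence ratio at least three times the spread of buffer wells, meaning a non-specific response in parental cells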
Of the large screens only hits and unclear results are named; the others gave an inactive call (follow-up assays come after a bar, where shown).

O=C(Nc1ccccc1)c1ccc2nc(-c3ccco3)c(-c3ccco3)nc2c1	MrgX1 antagonist -4.6 | MrgX1 ant reconf 79% | HEK293 Ca flux inactive | HEK293 Ca counter inactive | HEK293 Ca cntr2 inactive
CCOC(=O)c1c(-c2ccccc2Cl)csc1NC(=O)CSc1nc(C)cc(=O)[nH]1	none
CC(=O)c1ccc(OCCCN2CCCCC2)cc1	none
CCN1CCc2nc(NC(=O)C(c3ccccc3)c3ccccc3)sc2C1	MrgX1 antagonist -5.76 | MrgX1 ant reconf inactive | HEK293 Ca flux inactive | HEK293 Ca counter inactive | HEK293 Ca cntr2 inactive
COc1ccc(C(=O)Nc2nc(C)c(C(=O)N(C)C)s2)cc1OC	MrgX1 antagonist -8.7 | MrgX1 ant reconf inactive | HEK293 Ca flux inactive | HEK293 Ca counter inactive | HEK293 Ca cntr2 inactive
CCOC(=O)c1sc2nc(C)nc(NCc3ccc(F)cc3)c2c1C	none
CCC(C)(C)c1nnc(NC(=O)c2ccc([N+](=O)[O-])cc2)s1	none
COc1ccc(C)cc1NC(=O)c1nnn(Cc2cc(C)ccc2C)c1N	MrgX1 antagonist -5.2 | MrgX1 ant reconf inactive | HEK293 Ca flux inactive | HEK293 Ca counter inactive | HEK293 Ca cntr2 inactive
COc1cc(C=Nc2ccccc2C(=O)Nc2ccccc2)cc(OC)c1OC	MrgX1 antagonist -5.52 | MrgX1 ant reconf inactive | HEK293 Ca flux inactive | HEK293 Ca counter inactive | HEK293 Ca cntr2 inactive
Cc1cc(C(=O)NNS(=O)(=O)c2ccc(F)cc2)nn1C(C)(C)C	none
O=C(COC(=O)c1cc[n+]([O-])cc1)Nc1ccc(F)c([N+](=O)[O-])c1	none
Cc1cc(=O)[nH]c(SCc2nnnn2-c2ccc(Cl)cc2)n1	none
CNC(=O)c1ccccc1-c1ccccc1	MrgX1 antagonist -5.3 | MrgX1 ant reconf inactive | HEK293 Ca flux inactive | HEK293 Ca counter inactive | HEK293 Ca cntr2 inactive
NC(=O)C1CCN(C2=C(NS(=O)(=O)c3ccccc3)C(=O)c3ccccc3C2=O)CC1	none
O=c1[nH]c2cc(Br)cnc2nc1/C=C(\O)c1ccc(F)cc1	MrgX1 antagonist -6.95 | MrgX1 ant reconf 75.0% | HEK293 Ca flux inactive | HEK293 Ca counter inactive | HEK293 Ca cntr2 inactive
c1ccc(CN2CCN(C3=Nc4cccc5cccc3c45)CC2)cc1	none (no result: MrgX1 antagonist, MrgX1 PAM, MrgX1 ag)
CCCNC(=O)c1ccc2nc(-c3ccccc3)c(-c3ccccc3)nc2c1	MrgX1 antagonist -5.3 | MrgX1 ant reconf inactive | HEK293 Ca flux inactive | HEK293 Ca counter inactive | HEK293 Ca cntr2 inactive
c1ccc(Nc2nc3ccccc3n3nnnc23)cc1	none
COC(=O)c1sc(S(=O)(=O)N2CCCCC2C(=O)O)c(C(=O)OC)c1C (stereo not given)	MrgX1 antagonist -5.43 | MrgX1 ant reconf inactive | HEK293 Ca flux inactive | HEK293 Ca counter inactive | HEK293 Ca cntr2 inactive
COc1cccc(NC(=O)CCS(=O)(=O)c2cccs2)c1	none (no result: RGS4 inh, RGS4 pot)
CC1CCN(C(=O)c2ccc(NS(=O)(=O)c3ccc4[nH]c(=O)[nH]c4c3)cc2)CC1	none
C=CCOC(=O)/C(=C/c1cccc2ccccc12)NC(=O)c1ccccc1	none
O=C(OCC(=O)N1CCN(C(=O)c2ccco2)CC1)c1cc(-c2ccc(Cl)c(Cl)c2Cl)nc2ccccc12	none
CC(=O)Nc1n[nH]c(-c2ccc(C)cc2)c1C	MrgX1 antagonist -5.4 | MrgX1 ant reconf inactive | HEK293 Ca flux inactive | HEK293 Ca counter inactive | HEK293 Ca cntr2 inactive

Screening results: PubChem, Johns Hopkins Ion Channel Center
